# ChEMBL document CHEMBL1275556, “High prevalence of plasmid-mediated quinolone resistance genes qnr and aac(6')-Ib-cr in clinical isolates of Enterobacteriaceae from nine teaching hospitals in China” (2008)
# How the values were obtained:
# Type in all cases: functional
# Citrobacter freundii [1] = assay: Antimicrobial activity against aac(6')-Ib-cr-positive Citrobacter freundii JN1T by agar dilution method in presence of clavulanic acid
# Method in brief: (§1)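 Transconjugants came from conjugation of qnr and/or aac(6')-Ib-cr-carrying donors with azide-resistant E. coli J53. […] MICs were determined by CLSI agar dilution (M7-A7) and interpreted by M100-S17.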
# Klebsiella pneumoniae [2] = assay: Antimicrobial activity against aac(6')-Ib-cr-negative Klebsiella pneumoniae SY22 harboring GyrA S83I, ParC S80I mutant, wild-type GyrB and qnrS genes by agar dilution method
# Method in brief: (§2)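 MICs were determined by the CLSI agar dilution method (M7-A7) and interpreted against CLSI M100-S17 breakpoints.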
# Citrobacter freundii [3] = assay: Antimicrobial activity against aac(6')-Ib-cr-positive Citrobacter freundii JS33T harboring qnrA gene by agar dilution method; method in brief: as §2
# Enterobacter cloacae [4] = assay: Antimicrobial activity against aac(6')-Ib-cr-negative Enterobacter cloacae WH42 harboring wild-type GyrA, ParC, GyrB and qnrA genes by agar dilution method in presence of clavulanic acid; method in brief: as §2
# Klebsiella pneumoniae [5] = assay: Antimicrobial activity against aac(6')-Ib-cr-positive Klebsiella pneumoniae WH99T harboring qnrB gene by agar dilution method
# Method in brief: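 Transconjugants were made by conjugating a qnr/aac(6')-Ib-cr donor with azide-resistant E. coli J53. Selection used Trypticase soy agar with sodium azide 150 µg/ml and sulfamethoxazole 180 µg/ml. […] MICs were read by CLSI agar dilution (M7-A7) and interpreted per M100-S17.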
# Escherichia coli [6] = assay: Antimicrobial activity against aac(6')-Ib-cr-negative Escherichia coli PU12T harboring wild-type GyrA, GyrB, ParC and qnrS genes by agar dilution method in presence of clavulanic acid; method in brief: as §1
# Klebsiella pneumoniae [7] = assay: Antimicrobial activity against aac(6')-Ib-cr-positive Klebsiella pneumoniae WH99 harboring wild-type GyrA, ParC, GyrB and qnrB genes by agar dilution method
# Method in brief: (§3)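 MICs were determined on clinical isolates by CLSI agar dilution (M7-A7) and interpreted against CLSI M100-S17 breakpoints.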
# Escherichia coli [8] = assay: Antimicrobial activity against aac(6')-Ib-cr-negative Escherichia coli PU12 harboring GyrA S83L mutant, wild-type GyrB, ParC and qnrS genes by agar dilution method in presence of clavulanic acid
# Method in brief: (§4)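 MICs were determined by CLSI agar dilution (M7-A7) and interpreted by CLSI M100-S17 breakpoints. The curator's line names the β-lactamase inhibitor added.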
# Klebsiella pneumoniae [9] = assay: Antimicrobial activity against aac(6')-Ib-cr-positive Klebsiella pneumoniae SY26 harboring GyrA S83I, ParC S80I mutant, wild-type GyrB and qnrB genes by agar dilution method; method in brief: as §3
# Enterobacter cloacae [10] = assay: Antimicrobial activity against aac(6')-Ib-cr-negative Enterobacter cloacae SH39 harboring GyrA S83I, ParC S80I mutant, wild-type GyrB and qnrA genes by agar dilution method
# Enterobacter cloacae [11] = assay: Antimicrobial activity against aac(6')-Ib-cr-positive Enterobacter cloacae FJ63 harboring GyrA S83I, GyrA D87A, ParC S80I mutant, wild-type GyrB and qnrS genes by agar dilution method
# Klebsiella pneumoniae [12] = assay: Antimicrobial activity against aac(6')-Ib-cr-positive Klebsiella pneumoniae JN41 harboring GyrA S83I, ParC S80I mutant, wild-type GyrB and qnrB genes by agar dilution method; method in brief: as §3
# Klebsiella pneumoniae [13] = assay: Antimicrobial activity against aac(6')-Ib-cr-negative Klebsiella pneumoniae SY22T harboring qnrS gene by agar dilution method; method in brief: as §2
# Enterobacter cloacae [14] = assay: Antimicrobial activity against aac(6')-Ib-cr-negative Enterobacter cloacae FJ61T harboring qnrS gene by agar dilution method in presence of clavulanic acid; method in brief: as §1
# Citrobacter freundii [15] = assay: Antimicrobial activity against aac(6')-Ib-cr-positive Citrobacter freundii JS33T harboring qnrA gene by agar dilution method in presence of clavulanic acid; method in brief: as §1
# Enterobacter cloacae [16] = assay: Antimicrobial activity against aac(6')-Ib-cr-negative Enterobacter cloacae GZ51 harboring qnrA gene by agar dilution method
# Escherichia coli [17] = assay: Antimicrobial activity against aac(6')-Ib-cr-positive Escherichia coli FJ3 harboring GyrA S83L, ParC S80R mutant, wild-type GyrB and qnrB genes by agar dilution method; method in brief: as §2
# Klebsiella pneumoniae [18] = assay: Antimicrobial activity against aac(6')-Ib-cr-positive Klebsiella pneumoniae SY26T harboring wild-type GyrA, ParC, GyrB and qnrB genes by agar dilution method
# Method in brief: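 Transconjugants were made by conjugating a qnr/aac(6')-Ib-cr donor with azide-resistant E. coli J53. MICs were read by CLSI agar dilution (M7-A7) and interpreted per M100-S17.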
# Citrobacter freundii [19] = assay: Antimicrobial activity against aac(6')-Ib-cr-positive Citrobacter freundii JN1 harboring GyrA T83I, ParC S80I mutant, wild-type GyrB and qnrA genes by agar dilution method; method in brief: as §2
# Enterobacter cloacae [20] = assay: Antimicrobial activity against aac(6')-Ib-cr-positive Enterobacter cloacae FJ63T harboring qnrS gene by agar dilution method in presence of Tazobactam; method in brief: as §2
# Citrobacter freundii [21] = assay: Antimicrobial activity against aac(6')-Ib-cr-positive Citrobacter freundii JS33T harboring qnrA gene by agar dilution method in presence of Tazobactam; method in brief: as §2
# Enterobacter cloacae [22] = assay: Antimicrobial activity against aac(6')-Ib-cr-negative Enterobacter cloacae GZ51 harboring qnrA gene by agar dilution method in presence of Tazobactam; method in brief: as §2
# Klebsiella pneumoniae [23] = assay: Antimicrobial activity against aac(6')-Ib-cr-positive Klebsiella pneumoniae WH99 harboring wild-type GyrA, ParC, GyrB and qnrB genes by agar dilution method in presence of Tazobactam
# Method in brief: (§5)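 MICs measured by CLSI agar dilution (M7-A7) and interpreted against CLSI M100-S17 breakpoints. Strains were clinical Enterobacteriaceae isolates or the azide-resistant E. coli J53 recipient.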
# Enterobacter cloacae [24] = assay: Antimicrobial activity against aac(6')-Ib-cr-negative Enterobacter cloacae WH42T harboring qnrA gene by agar dilution method in presence of Tazobactam; method in brief: as §2
# Citrobacter freundii [25] = assay: Antimicrobial activity against aac(6')-Ib-cr-negative Citrobacter freundii JN64T harboring qnrA gene by agar dilution method in presence of Tazobactam; method in brief: as §2
# Enterobacter cloacae [26] = assay: Antimicrobial activity against aac(6')-Ib-cr-negative Enterobacter cloacae GZ51T harboring qnrA gene by agar dilution method in presence of Tazobactam; method in brief: as §2
# Citrobacter freundii [27] = assay: Antimicrobial activity against aac(6')-Ib-cr-positive Citrobacter freundii PU55 harboring GyrA T83I, ParC S80I mutant, wild-type GyrB, qnrA genes by agar dilution method in presence of Tazobactam; method in brief: as §4
# Klebsiella pneumoniae [28] = assay: Antimicrobial activity against aac(6')-Ib-cr-positive Klebsiella pneumoniae JN41 harboring GyrA S83I, ParC S80I mutant, wild-type GyrB and qnrB genes by agar dilution method in presence of Tazobactam; method in brief: as §5
# Klebsiella pneumoniae [29] = assay: Antimicrobial activity against aac(6')-Ib-cr-negative Klebsiella pneumoniae SY22T harboring qnrS gene by agar dilution method in presence of Tazobactam; method in brief: as §2
# Escherichia coli [30] = assay: Antimicrobial activity against aac(6')-Ib-cr-negative Escherichia coli PU12 harboring GyrA S83L mutant, wild-type GyrB, ParC and qnrS genes by agar dilution method in presence of Tazobactam; method in brief: as §5
# Enterobacter cloacae [31] = assay: Antimicrobial activity against aac(6')-Ib-cr-negative Enterobacter cloacae WH42 harboring wild-type GyrA, ParC, GyrB and qnrA genes by agar dilution method in presence of Tazobactam; method in brief: as §5
smiles,measurement,setting,value
CO/N=C(\C(=O)N[C@@H]1C(=O)N2C(C(=O)O)=C(COC(C)=O)CS[C@H]12)c1csc(N)n1 [CEFOTAXIME],MIC,Citrobacter freundii [1],0.032 µg/mL
same,MIC,Klebsiella pneumoniae [2],2 µg/mL
same,MIC,Citrobacter freundii [3],0.125 µg/mL
same,MIC,Enterobacter cloacae [4],256 µg/mL
same,MIC,Klebsiella pneumoniae [5],16 µg/mL
same,MIC,Escherichia coli [6],0.032 µg/mL
same,MIC,Klebsiella pneumoniae [7],32 µg/mL
same,MIC,Escherichia coli [8],0.032 µg/mL
same,MIC,Klebsiella pneumoniae [9],8 µg/mL
same,MIC,Enterobacter cloacae [10],4 µg/mL
same,MIC,Enterobacter cloacae [11],> 256 µg/mL
same,MIC,Klebsiella pneumoniae [12],32 µg/mL
same,MIC,Klebsiella pneumoniae [13],0.5 µg/mL
same,MIC,Enterobacter cloacae [14],0.032 µg/mL
same,MIC,Citrobacter freundii [15],0.032 µg/mL
same,MIC,Enterobacter cloacae [16],64 µg/mL
same,MIC,Escherichia coli [17],128 µg/mL
same,MIC,Klebsiella pneumoniae [18],4 µg/mL
same,MIC,Citrobacter freundii [19],> 256 µg/mL
CCN1CCN(C(=O)N[C@@H](C(=O)N[C@@H]2C(=O)N3[C@@H]2SC(C)(C)[C@@H]3C(=O)O)c2ccccc2)C(=O)C1=O [PIPERACILLIN],MIC,Enterobacter cloacae [20],2 µg/mL
same,MIC,Citrobacter freundii [21],4 µg/mL
same,MIC,Enterobacter cloacae [22],2 µg/mL
same,MIC,Klebsiella pneumoniae [23],8 µg/mL
same,MIC,Enterobacter cloacae [24],1 µg/mL
same,MIC,Citrobacter freundii [25],4 µg/mL
same,MIC,Enterobacter cloacae [26],2 µg/mL
same,MIC,Citrobacter freundii [27],64 µg/mL
same,MIC,Klebsiella pneumoniae [28],4 µg/mL
same,MIC,Klebsiella pneumoniae [29],1 µg/mL
same,MIC,Escherichia coli [30],1 µg/mL
same,MIC,Enterobacter cloacae [31],64 µg/mL
